The values that follow come from paper PMC6982540 (Nature chemical biology, 2019).

The subject of experiment [1] is reduced PTP1B (PTP1B-R). The experiment can be described thus: SPR. Type of experiment: binding. Conditions: 14-3-3ζ 5000 nM (Fig. 2c), HBS-N pH 7.4, 25 °C. An outline of the steps: (§1)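 His-PTP1B (1–321) kept in TCEP. For oxidized, phosphorylated form: H2O2 oxidation (250 μM, 10 min, RT), desalting into reductant-free kinase buffer, AKT phosphorylation 16 h at 30°C. Captured on Ni2+-activated NTA chip (2.7 μM injected); reference cell had no NiCl2. 14-3-3ζ in HBS-N pH 7.4 injected at 30 μl/min, 3 min dissociation, 2 M NaCl regeneration, 25 °C.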

Experiment [2] concerns PTP1B-OX(P). The experiment can be described thus: SPR. Type of experiment: binding. Conditions: 14-3-3ζ 5000 nM (Fig. 2c), HBS-N pH 7.4, 25 °C. In short, it runs like this:
as §1

For experiment [3], the system named is reduced PTP1B. The experiment can be described thus: in vitro pull-down of reduced PTP1B with 14-3-3ζ. Type of experiment: binding. Conditions: 50 nM PTP1B-R, 5 μM 14-3-3ζ, pH 7.4, 2 hours at 4°C, immunoblot. In short, it runs like this:
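Bacterial His-PTP1B (1–321) kept in 1 mM TCEP; GST-14-3-3ζ purified on glutathione agarose. Reduced PTP1B 50 nM with 14-3-3ζ 5 μM in HEPES binding buffer (BSA, Tween, pH 7.4), 2 h at 4°C. Glutathione agarose capture 1 h at 4°C, three washes, SDS-PAGE; immunoblot with anti-PTP1B and anti-GST.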
(A western blot detects proteins with antibodies after separation by electrophoresis.)

Experiment [4] has as its system PTP1B–14-3-3ζ association. Type of experiment: cell-based.
The test system of experiment [5] is PTP1B. The experiment can be described thus: PTP1B catalytic activity. Type of experiment: cell-based. Conditions: EGF 100 ng/ml, pNPP, N=3 independent experiments.
For experiment [6], the system named is PTP1B. The experiment can be described thus: cysteinyl-labeling assay. Type of experiment: cell-based. Conditions: EGF 100 ng/ml, indicated times; three independent experiments.
The test system of experiment [7] is 14-3-3ζ. The experiment can be described thus: pTyr loop derived-peptide pulldown from HEK293T lysates, iTRAQ LC-MS/MS. Type of experiment: binding, human.

“14-3-3ζ: bacterially expressed, purified GST-14-3-3-ζ protein”: the “SPR binding of 14-3-3ζ to active reduced PTP1B” value in experiment [1] is reported as “not to the active reduced form of the enzyme”. Further, the “SPR binding of 14-3-3ζ to oxidized, phosphorylated PTP1B” value in experiment [2] was “specifically binds to PTP1B in its oxidized and phosphorylated inactive state”. In experiment [3], the “interaction of 14-3-3ζ with reduced PTP1B, in vitro pull-down” value was “no interaction occurred with reduced PTP1B”.
“EGF: epidermal growth factor, 100 ng/ml, used to activate EGFR”: in experiment [4] (EGF 100 ng/ml, 0-10 min, HEK293T, three independent experiments), the “PTP1B–14-3-3ζ association following EGF” value is “transient association between PTP1B and 14-3-3ζ between 2 to 5 minutes”. Further, the “PTP1B activity after EGF 10 min” value in experiment [5] is on record as “mostly recovered”. For the same molecule, the “reversible oxidation (biotinylation) of PTP1B, EGF” value in experiment [6] was “PTP1B biotinylation was detected in a transient manner at 1 and 2 minutes”.
With CKNRNRYRDVS [pTyr loop-derived-peptide], in experiment [7] (HEK293T lysate, 90 minutes at 4 °C, vs cysteine control beads), the “enrichment of 14-3-3ζ by peptide bait (iTRAQ)” value is “one of the most abundant proteins, and the most abundant 14-3-3 isoform”. Moreover, in experiment [7] (concluded from SPR compared with MS analysis), the “nature of interaction of unphosphorylated loop peptide with 14-3-3ζ” value was “occurs indirectly via a protein intermediate”.
For the molecule `CC(=O)N[C@@H](CS)C(=O)O` [NAC, N-acetylcysteine, reference compound], the “PTP1B–14-3-3ζ association in cells, NAC” value in experiment [4] (NAC 1 mM, 1 h, EGF stimulation, two independent experiments (Fig. 1d)) is “Redox-dependent association between PTP1B and 14-3-3ζ was confirmed”.
